Assay results reported in ChEMBL document CHEMBL4342521 (J Med Chem, 2020).
The source made the active and inactive calls. The calls are words filed in the database; no cut-off is given here.

Experiments:
[1] = Mutagenecity in Salmonella typhimurium TA100 at 10 uM in presence of S9 liver homogenate after 2 to 3 days by mini-Ames test; type: toxicity; conditions: salmonella enterica subsp. enterica serovar typhimurium, s9, 10 µM
How it was run: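 Compound was tested at a final 10 μM undiluted plus four serial dilutions, with S9 mix and glucose/biotin/trace-histidine exposure solution, for 100 min at 37 °C. Reversion medium was added and cultures dispensed to 96 wells for 2–3 days at 37 °C. Yellow or partial-yellow wells were scored positive; 2-aminoanthracene was the positive control.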

[2] = molecular target: Histone deacetylase 1 (Homo sapiens, UniProt Q13547); assay: Inhibition of recombinant HDAC1 (unknown origin) using Boc-Lys(acetyl)-AMC as substrate preincubated for 1 hr followed by substrate addition and measured after 2 hrs by fluorescence based micro plate reader analysis
Chain of Histone deacetylase 1 (Q13547 whole entry): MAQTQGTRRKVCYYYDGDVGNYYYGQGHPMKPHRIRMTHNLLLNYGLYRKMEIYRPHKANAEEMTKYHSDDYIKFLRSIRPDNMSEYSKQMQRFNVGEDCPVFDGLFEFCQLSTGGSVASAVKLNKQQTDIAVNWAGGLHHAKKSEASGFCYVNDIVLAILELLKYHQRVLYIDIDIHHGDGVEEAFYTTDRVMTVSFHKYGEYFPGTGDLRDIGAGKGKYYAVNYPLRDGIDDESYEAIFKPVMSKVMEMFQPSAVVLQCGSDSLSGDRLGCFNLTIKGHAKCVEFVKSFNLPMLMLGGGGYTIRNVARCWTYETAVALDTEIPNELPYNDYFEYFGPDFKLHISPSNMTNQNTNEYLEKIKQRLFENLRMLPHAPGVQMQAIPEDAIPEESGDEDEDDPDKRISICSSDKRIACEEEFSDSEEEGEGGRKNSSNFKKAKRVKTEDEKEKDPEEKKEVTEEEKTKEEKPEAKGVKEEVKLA

[3] = molecular target: Histone deacetylase 2 (Homo sapiens, UniProt Q92769)
Chain of Histone deacetylase 2 (Q92769 whole entry): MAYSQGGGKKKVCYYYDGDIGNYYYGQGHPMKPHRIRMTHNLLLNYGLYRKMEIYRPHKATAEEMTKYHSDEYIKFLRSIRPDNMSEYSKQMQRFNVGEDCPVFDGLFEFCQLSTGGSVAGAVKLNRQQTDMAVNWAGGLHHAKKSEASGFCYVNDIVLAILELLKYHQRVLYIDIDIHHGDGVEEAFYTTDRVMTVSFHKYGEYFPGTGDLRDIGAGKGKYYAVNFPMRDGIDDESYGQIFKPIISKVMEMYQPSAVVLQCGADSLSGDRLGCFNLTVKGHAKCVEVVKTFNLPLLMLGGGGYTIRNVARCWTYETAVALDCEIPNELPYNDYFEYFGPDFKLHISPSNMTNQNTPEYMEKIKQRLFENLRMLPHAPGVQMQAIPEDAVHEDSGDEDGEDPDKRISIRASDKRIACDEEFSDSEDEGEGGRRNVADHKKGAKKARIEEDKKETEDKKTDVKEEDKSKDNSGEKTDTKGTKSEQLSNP

[4] = molecular target: Histone deacetylase 3/Nuclear receptor corepressor 2 (HDAC3/NCoR2) (Homo sapiens, UniProt O15379); assay: biochemical; set-up: species or system Sf9
Chain of Histone deacetylase 3/Nuclear receptor corepressor 2 (HDAC3/NCoR2) (O15379 whole entry): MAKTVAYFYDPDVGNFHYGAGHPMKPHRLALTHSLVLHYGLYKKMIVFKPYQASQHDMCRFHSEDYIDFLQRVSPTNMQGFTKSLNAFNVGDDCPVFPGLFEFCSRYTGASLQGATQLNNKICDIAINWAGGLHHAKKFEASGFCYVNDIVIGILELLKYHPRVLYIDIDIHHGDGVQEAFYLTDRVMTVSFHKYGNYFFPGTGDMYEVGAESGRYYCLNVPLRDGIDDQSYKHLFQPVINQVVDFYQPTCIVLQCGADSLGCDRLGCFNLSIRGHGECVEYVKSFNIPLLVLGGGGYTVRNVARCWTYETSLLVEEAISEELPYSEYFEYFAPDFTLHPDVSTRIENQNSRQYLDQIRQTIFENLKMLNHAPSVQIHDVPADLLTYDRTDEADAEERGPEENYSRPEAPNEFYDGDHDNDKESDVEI
Chain of Histone deacetylase 3/Nuclear receptor corepressor 2 (HDAC3/NCoR2) (Q9Y618 whole entry, further chain): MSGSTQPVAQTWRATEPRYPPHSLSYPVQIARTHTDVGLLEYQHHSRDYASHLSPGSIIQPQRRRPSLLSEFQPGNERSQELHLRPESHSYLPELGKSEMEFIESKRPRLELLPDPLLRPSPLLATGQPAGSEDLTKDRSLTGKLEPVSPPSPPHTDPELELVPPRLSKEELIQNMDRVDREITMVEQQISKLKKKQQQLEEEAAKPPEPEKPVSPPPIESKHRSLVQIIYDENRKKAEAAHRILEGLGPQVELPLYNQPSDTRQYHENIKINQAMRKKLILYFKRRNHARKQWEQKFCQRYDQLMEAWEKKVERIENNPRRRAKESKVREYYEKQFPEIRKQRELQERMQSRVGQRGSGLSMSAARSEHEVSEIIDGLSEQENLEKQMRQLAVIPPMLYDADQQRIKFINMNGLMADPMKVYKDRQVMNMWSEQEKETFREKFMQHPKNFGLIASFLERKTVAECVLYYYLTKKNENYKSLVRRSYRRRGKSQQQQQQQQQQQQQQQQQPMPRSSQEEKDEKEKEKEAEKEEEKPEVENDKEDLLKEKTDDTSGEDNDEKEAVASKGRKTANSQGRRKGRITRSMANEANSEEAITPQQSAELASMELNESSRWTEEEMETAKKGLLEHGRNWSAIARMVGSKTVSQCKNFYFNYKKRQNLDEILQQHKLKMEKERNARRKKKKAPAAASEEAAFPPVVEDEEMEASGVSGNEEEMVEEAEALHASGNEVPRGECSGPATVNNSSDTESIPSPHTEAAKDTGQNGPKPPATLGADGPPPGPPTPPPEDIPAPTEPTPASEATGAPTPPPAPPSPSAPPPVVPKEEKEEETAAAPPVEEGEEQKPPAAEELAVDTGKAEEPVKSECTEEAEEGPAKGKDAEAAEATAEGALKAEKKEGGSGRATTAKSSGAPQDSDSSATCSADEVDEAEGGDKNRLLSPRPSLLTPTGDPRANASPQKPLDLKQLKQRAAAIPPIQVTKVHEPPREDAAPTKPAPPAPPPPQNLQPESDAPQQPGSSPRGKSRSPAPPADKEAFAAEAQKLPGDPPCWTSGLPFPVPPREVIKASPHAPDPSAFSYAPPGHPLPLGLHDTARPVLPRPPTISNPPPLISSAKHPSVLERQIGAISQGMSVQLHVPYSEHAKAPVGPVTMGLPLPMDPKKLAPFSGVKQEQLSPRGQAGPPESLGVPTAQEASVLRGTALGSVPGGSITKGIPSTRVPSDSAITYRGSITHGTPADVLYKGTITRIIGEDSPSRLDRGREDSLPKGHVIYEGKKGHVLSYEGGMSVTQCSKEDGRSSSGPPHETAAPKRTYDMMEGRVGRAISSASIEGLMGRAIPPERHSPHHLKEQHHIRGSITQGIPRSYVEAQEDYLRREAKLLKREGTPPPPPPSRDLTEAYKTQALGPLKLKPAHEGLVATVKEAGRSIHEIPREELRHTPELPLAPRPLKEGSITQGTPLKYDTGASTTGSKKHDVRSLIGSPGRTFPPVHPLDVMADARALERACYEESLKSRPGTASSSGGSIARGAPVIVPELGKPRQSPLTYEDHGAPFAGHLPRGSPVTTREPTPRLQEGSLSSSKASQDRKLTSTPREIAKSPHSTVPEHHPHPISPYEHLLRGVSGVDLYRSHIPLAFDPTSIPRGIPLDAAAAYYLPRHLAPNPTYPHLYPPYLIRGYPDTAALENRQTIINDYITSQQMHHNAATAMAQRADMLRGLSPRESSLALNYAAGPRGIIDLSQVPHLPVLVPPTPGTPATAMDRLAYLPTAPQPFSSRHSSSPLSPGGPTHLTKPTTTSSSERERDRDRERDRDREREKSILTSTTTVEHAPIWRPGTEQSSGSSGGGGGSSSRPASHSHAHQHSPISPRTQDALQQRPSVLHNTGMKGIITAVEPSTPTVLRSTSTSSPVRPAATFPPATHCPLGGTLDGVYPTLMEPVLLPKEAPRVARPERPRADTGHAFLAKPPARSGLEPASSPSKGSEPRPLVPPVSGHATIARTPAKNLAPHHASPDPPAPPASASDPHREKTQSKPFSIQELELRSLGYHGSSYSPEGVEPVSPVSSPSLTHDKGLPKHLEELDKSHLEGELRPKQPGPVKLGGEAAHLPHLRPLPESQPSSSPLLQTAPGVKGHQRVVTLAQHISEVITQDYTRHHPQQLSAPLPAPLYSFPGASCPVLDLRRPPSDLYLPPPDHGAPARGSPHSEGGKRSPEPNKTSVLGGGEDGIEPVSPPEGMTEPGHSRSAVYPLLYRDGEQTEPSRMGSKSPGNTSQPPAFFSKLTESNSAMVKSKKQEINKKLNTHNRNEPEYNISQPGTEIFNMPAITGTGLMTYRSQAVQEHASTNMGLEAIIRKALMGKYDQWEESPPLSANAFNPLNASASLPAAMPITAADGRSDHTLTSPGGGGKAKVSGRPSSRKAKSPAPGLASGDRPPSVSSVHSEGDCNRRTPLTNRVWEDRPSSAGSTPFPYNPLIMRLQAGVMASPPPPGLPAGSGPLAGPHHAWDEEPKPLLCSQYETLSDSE

[5] = molecular target: T1, Protein deacetylase HDAC6 (Homo sapiens, UniProt Q9UBN7); assay: Inhibition of recombinant HDAC6 (unknown origin) using Boc-Lys(acetyl)-AMC as substrate preincubated for 1 hr followed by substrate addition and measured after 2 hrs by fluorescence based micro plate reader analysis
T1 sequence (Q9UBN7 whole entry): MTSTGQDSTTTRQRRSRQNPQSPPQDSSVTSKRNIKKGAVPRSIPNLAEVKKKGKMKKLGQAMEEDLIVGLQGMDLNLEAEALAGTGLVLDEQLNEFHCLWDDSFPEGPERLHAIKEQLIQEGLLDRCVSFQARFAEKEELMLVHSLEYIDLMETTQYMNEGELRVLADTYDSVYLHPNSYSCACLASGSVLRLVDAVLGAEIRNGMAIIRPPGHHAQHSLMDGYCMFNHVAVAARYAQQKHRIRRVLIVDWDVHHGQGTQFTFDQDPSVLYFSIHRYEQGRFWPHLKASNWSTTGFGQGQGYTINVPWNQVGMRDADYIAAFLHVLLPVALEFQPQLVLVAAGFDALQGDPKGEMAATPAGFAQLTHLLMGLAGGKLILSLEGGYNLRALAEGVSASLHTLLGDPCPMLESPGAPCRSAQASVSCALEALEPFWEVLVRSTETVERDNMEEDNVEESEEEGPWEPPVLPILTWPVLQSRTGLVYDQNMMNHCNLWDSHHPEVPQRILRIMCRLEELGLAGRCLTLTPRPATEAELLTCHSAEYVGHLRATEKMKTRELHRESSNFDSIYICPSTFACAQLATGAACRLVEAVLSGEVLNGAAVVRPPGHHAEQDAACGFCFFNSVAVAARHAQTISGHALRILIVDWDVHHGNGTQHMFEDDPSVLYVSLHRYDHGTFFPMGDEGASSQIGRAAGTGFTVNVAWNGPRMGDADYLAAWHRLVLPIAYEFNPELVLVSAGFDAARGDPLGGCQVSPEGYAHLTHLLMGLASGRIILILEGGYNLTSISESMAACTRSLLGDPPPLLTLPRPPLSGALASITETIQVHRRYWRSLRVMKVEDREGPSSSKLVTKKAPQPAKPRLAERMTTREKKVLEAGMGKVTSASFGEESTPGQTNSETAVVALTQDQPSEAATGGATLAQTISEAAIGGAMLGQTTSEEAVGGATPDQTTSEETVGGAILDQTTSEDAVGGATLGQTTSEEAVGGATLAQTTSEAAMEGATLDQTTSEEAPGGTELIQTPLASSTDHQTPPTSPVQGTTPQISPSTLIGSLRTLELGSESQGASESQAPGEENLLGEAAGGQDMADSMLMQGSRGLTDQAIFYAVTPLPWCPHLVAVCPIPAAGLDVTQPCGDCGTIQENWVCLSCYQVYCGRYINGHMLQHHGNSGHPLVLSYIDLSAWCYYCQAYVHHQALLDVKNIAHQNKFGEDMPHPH

[6] = test system: MV4-11; assay: Antiproliferative activity against human MV4-11 cells at 50 uM after 48 hrs by CellTiter-Blue dye based spectrophotometric analysis; type: functional, cell-based
[7] = test system: MV4-11; assay: Induction of apoptosis in human MV4-11 cells harboring wild type p53/FLT3-ITD mutant assessed as cleavage of pro-caspase 3 at 50 to 200 nM after 24 hrs by Western blot analysis; type: functional, cell-based
How it was run: (§1)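 Cells (1,500,000 per well) grown 12 h, then drug-treated as specified. Lysed in RIPA buffer, sonicated, centrifuged, protein normalized by BCA. Run on 4–12% Bis-Tris gels in MES, transferred, probed overnight at 4 °C with primary antibodies at 1/1000. Actin served as reference for LC3-II quantitation.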

[8] = test system: MV4-11; assay: Down regulation of FTL3 in human MV4-11 cells harboring wild type p53/FLT3-ITD mutant at 50 to 200 nM after 24 hrs by Western blot analysis; type: functional, cell-based; how it was run: as §1
[9] = test system: MV4-11; assay: Down regulation of STAT5 in human MV4-11 cells harboring wild type p53/FLT3-ITD mutant at 50 to 200 nM after 24 hrs by Western blot analysis; type: functional, cell-based; how it was run: as §1
[10] = test system: MV4-11; assay: Induction of apoptosis in human MV4-11 cells harboring wild type p53/FLT3-ITD mutant assessed as cleavage of pro-caspase 3 at 5000 nM after 24 hrs by Western blot analysis; type: functional, cell-based; how it was run: as §1
[11] = test system: RS4-11; assay: Induction of apoptosis in human RS4:11 cells harboring wild type p53/FLT3 assessed as cleavage of pro-caspase 3 at 5000 nM after 24 hrs by Western blot analysis; type: functional, cell-based; how it was run: as §1
[12] = test system: MV4-11; assay: cells; conditions: Homo sapiens, MV4-11, 48 h
[13] = test system: MV4-11; assay: Induction of apoptosis in human MV4-11 cells harboring wild type p53/FLT3-ITD mutant assessed as cleavage of pro-caspase 3 at 100 nM after 24 hrs by Western blot analysis; type: functional, cell-based; how it was run: as §1
[14] = test system: RS4-11; assay: Induction of apoptosis in human RS4:11 cells harboring wild type p53/FLT3 assessed as cleavage of pro-caspase 3 at 100 nM after 24 hrs by Western blot analysis; type: functional, cell-based; how it was run: as §1
[15] = Cmax in BALB/c mouse at 50 mg/kg, po via gavage after 24 hrs by Lc-MS/MS analysis; type: ADME, organism-based; set-up: dose 50 mg/kg, route oral; conditions: in vivo
[16] = Half life in BALB/c mouse at 50 mg/kg, po via gavage after 24 hrs by Lc-MS/MS analysis; type: ADME, organism-based; conditions: in vivo
[17] = AUC (0 to infinity) in BALB/c mouse at 50 mg/kg, po via gavage after 24 hrs by Lc-MS/MS analysis; type: ADME, organism-based; set-up: dose 50 mg/kg, time infinity, route oral; conditions: in vivo
[18] = Oral bioavailability in BALB/c mouse at 50 mg/kg dosed via gavage after 24 hrs by Lc-MS/MS analysis; type: ADME, organism-based; conditions: in vivo
[19] = test system: MV4-11; assay: Induction of apoptosis in human MV4-11 cells harboring wild type p53/FLT3-ITD mutant assessed as cleavage of pro-caspase 3 at 1000 to 5000 nM after 24 hrs by Western blot analysis; type: functional, cell-based; how it was run: as §1
[20] = test system: MV4-11; assay: Inhibition of autophagy in human MV4-11 cells assessed as LC3-II degradation at 5 uM after 24 hrs by Western blot analysis; type: functional, cell-based; how it was run: as §1

Row | IC50 [2] [nM] | IC50 [3] [nM] | IC50 [4] [nM] | IC50 [5] [nM] | SMILES | other results
1 | – | – | – | – | Nc1ccc2cc3ccccc3cc2c1 [2-AMINOANTHRACENE] | Activity [1]: Toxic
2 | 9840 | > 10000 | 5240 | > 50000 | Cc1[nH]c2ccccc2c1CCNCc1ccc(/C=C/C(=O)NNCCN)cc1 | –
3 | > 10000 | > 10000 | > 10000 | > 50000 | Cc1[nH]c2ccccc2c1CCNCc1ccc(/C=C/C(=O)NN2CCCCC2)cc1 | Activity [6]: inactive
4 | 28.8 | 279 | 12.6 | > 50000 | CCCNNC(=O)c1ccc(CN(CCc2c(C)[nH]c3ccccc23)C(=O)OC(C)(C)C)cc1 | –
5 | 210 | 3220 | 229 | > 50000 | CCCCN(CCC)NC(=O)/C=C/c1ccc(CNCCc2c(C)[nH]c3ccccc23)cc1 | –
6 | 2920 | 8070 | 550 | > 50000 | CCCN(CC)NC(=O)/C=C/c1ccc(CNCCc2c(C)[nH]c3ccccc23)cc1 | –
7 | 93 | 474 | 48.7 | > 50000 | CCCNNC(=O)c1ccc(NC(=O)c2ccccc2)cc1 | –
8 | 56.3 | 175 | 24.8 | > 50000 | CCCNNC(=O)c1ccc(OCc2ccccc2)cc1 | –
9 | 217 | 579 | 78.1 | > 50000 | CCCNNC(=O)c1ccc(CN(Cc2ccccc2)C(=O)OC(C)(C)C)cc1 | –
10 | 58.1 | 172 | 34.8 | > 50000 | Cc1[nH]c2ccccc2c1CCNCc1ccc(/C=C/C(=O)NNCCC#N)cc1 | –
11 | 15.8 | 67.5 | 6.12 | > 50000 | CCCNNC(=O)c1ccc(NCc2ccccc2)cc1 | –
12 | – | – | – | – | CCCNNC(=O)c1ccc(CNC(=O)/C=C/c2ccccc2)cc1 | Activity [7]: Active; Activity [8]: Active; Activity [9]: Active
13 | 11000 | 12900 | 996 | > 50000 | Cc1[nH]c2ccccc2c1CCNCc1ccc(/C=C/C(=O)NN(C)C)cc1 | Activity [6]: inactive
14 | 29.4 | 108 | 19.9 | > 50000 | CCCNNC(=O)c1ccc(CNCCc2c(C)[nH]c3ccccc23)cc1 | –
15 | – | – | – | – | O=C(CCCCCCC(=O)Nc1ccccc1)NO | Activity [10]: Active; Activity [11]: Active
16 | 8600 | > 10000 | 3090 | > 50000 | Cc1[nH]c2ccccc2c1CCNCc1ccc(/C=C/C(=O)NN2CCCC2)cc1 | Activity [6]: inactive
17 | 2520 | > 5000 | > 5000 | > 50000 | CCCNNC(=O)c1cccc(CN(CCc2c(C)[nH]c3ccccc23)C(=O)OC(C)(C)C)c1 | –
18 | 1670 | 4940 | 674 | > 50000 | CCCNNC(=O)c1cccc(CNCCc2c(C)[nH]c3ccccc23)c1 | –
19 | 88 | 441 | 96.7 | > 50000 | CCCNNC(=O)c1ccc(CNCc2ccccc2)cc1 | EC50 [12]: 173 nM
20 | – | – | – | – | Cc1[nH]c2ccccc2c1CCNCc1ccc(/C=C/C(=O)NO)cc1 [PANOBINOSTAT] | Activity [13]: Active; Activity [14]: Active; Activity [1]: Toxic; Cmax [15]: 116 ng/mL; half-life [16]: 2.9 h; AUC(0-inf) [17]: 126 ng·h/mL; bioavailability [18]: 4.62%
21 | – | – | – | – | Nc1ccccc1NC(=O)c1ccc(CNC(=O)OCc2cccnc2)cc1 | Activity [19]: Active
22 | 2880 | 9830 | 143 | > 50000 | CCCCCCN(CCC)NC(=O)/C=C/c1ccc(CNCCc2c(C)[nH]c3ccccc23)cc1 | –
23 | 382 | 7320 | 321 | > 50000 | CCCCCN(CCC)NC(=O)/C=C/c1ccc(CNCCc2c(C)[nH]c3ccccc23)cc1 | –
24 | – | – | – | – | CCN(CC)CCCC(C)Nc1ccnc2cc(Cl)ccc12 (stereo not drawn) | inhibition [20]: Active
25 | 1090 | 4210 | 310 | > 50000 | COC(=O)CCNNC(=O)/C=C/c1ccc(CNCCc2c(C)[nH]c3ccccc23)cc1 | –
26 | 413 | 1370 | 25.2 | > 50000 | CCCN(CCC)NC(=O)/C=C/c1ccc(CNCCc2c(C)[nH]c3ccccc23)cc1 | –
27 | 181 | 1300 | 16.8 | > 50000 | CCCNNC(=O)/C=C/c1ccc(CN(CCc2c(C)[nH]c3ccccc23)C(=O)OC(C)(C)C)cc1 | –
28 | > 10000 | > 10000 | > 10000 | > 50000 | Cc1[nH]c2ccccc2c1CCNCc1ccc(/C=C/C(=O)NN(CCCO)CCCO)cc1 | Activity [6]: inactive
